Several values for one entry are separate records, joined by “and”; a condition that tells them apart may be missing. Identical values can stand only once. Like-named read-outs stand apart in the source and are kept apart here.
Experiments:
[1] = cited from earlier work
hERG = conditions: cited from earlier work
KCNQ1-R243A/KCNE1 = assay: Two-electrode voltage clamp of KCNQ1-R243A/KCNE1 in Xenopus oocytes; assay type: cell-based, human; conditions: MTX 10 μM; CPT1 100 µM
How it was run: (§1)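 Mutant channels were made by site-directed mutagenesis and expressed from human cRNA (α-subunit 10 ng per oocyte) in stage V–VI oocytes for 2–5 days at 16°C. Room-temperature TEVC used a pH 7.6 Hepes-buffered bath with 4 mM KCl. Compound was perfused for 3 min, then currents were recorded at −80 to +40 mV in 20-mV steps. Fold current augmentation was plotted against voltage.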

human KCNQ1 = human KCNQ1 (Homo sapiens, UniProt P51787); assay: Two-electrode voltage clamp of KCNQ1 expressed in Xenopus laevis oocytes; assay type: cell-based; conditions: for negative shift in the voltage dependence of KCNQ1 activation: 100 μM compound; for effect on KCNQ1 gating kinetics (activation and deactivation rates): MTX 30 µM, CPT1 100 µM
human KCNQ1, sequence (P51787 whole entry): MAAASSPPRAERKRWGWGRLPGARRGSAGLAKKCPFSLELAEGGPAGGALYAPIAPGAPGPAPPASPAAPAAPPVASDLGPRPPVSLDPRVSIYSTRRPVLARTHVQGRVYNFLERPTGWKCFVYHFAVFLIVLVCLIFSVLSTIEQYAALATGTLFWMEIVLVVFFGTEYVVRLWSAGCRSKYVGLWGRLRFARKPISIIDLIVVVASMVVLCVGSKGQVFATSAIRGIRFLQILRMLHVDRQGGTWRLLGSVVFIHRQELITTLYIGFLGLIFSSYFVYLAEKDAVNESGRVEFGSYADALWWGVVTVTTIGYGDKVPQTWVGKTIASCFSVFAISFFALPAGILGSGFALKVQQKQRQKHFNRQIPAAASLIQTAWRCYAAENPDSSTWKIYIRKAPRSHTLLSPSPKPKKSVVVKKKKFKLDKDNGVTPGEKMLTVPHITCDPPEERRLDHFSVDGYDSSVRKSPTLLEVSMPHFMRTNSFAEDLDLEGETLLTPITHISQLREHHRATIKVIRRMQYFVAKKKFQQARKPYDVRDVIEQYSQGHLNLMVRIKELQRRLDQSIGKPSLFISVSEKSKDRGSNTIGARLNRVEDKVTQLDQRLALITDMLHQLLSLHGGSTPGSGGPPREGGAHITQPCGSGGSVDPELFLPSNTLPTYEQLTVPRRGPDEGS

KCNQ2-R213A/KCNQ3-R242A = assay: Two-electrode voltage clamp of KCNQ2-R213A/KCNQ3-R242A; assay type: cell-based, human
[2] = Pharmacokinetics in rats fed Mallotus philippensis extract; conditions: equates to 2 μg/ml
KCNQ1-R243A = assay: Two-electrode voltage clamp of KCNQ1-R243A mutant in Xenopus oocytes; assay type: cell-based, human; conditions: MTX 10 μM; CPT1 100 µM
How it was run: as §1

KCNQ1-KCNE1 = KCNQ1-KCNE1 (Homo sapiens, UniProt P51787); assay: Two-electrode voltage clamp of KCNQ1-KCNE1 in Xenopus oocytes; assay type: cell-based
KCNQ1-KCNE1, sequence (P51787 whole entry): as above

KCNQ2-R213A/KCNQ3 = assay: Two-electrode voltage clamp of KCNQ2-R213A/KCNQ3 in Xenopus oocytes; assay type: cell-based, human; conditions: at a given voltage
KCNQ1-KCNE3 = assay: Two-electrode voltage clamp of KCNQ1-KCNE3 in Xenopus oocytes; assay type: cell-based, human; conditions: 30 μM, across the voltage range studied
How it was run: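 Human KCNQ1 and KCNE3 cRNAs were injected into defolliculated stage V–VI oocytes (α-subunit cRNA 10 ng total per oocyte) and held 2–5 days at 16°C in Barth's with penicillin/streptomycin. Room-temperature TEVC used bath 96 mM NaCl, 4 mM KCl, 1 mM MgCl2, 1 mM CaCl2, 10 mM Hepes pH 7.6. Test compound was perfused 3 min at 1 ml/min. Prepulses were −80 to +40 mV in 20-mV steps, with tails at −30 mV; n = 8.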

KCNQ1-KCNE4 = assay: Two-electrode voltage clamp of KCNQ1-KCNE4 in Xenopus oocytes; assay type: cell-based, human; conditions: 30 μM
How it was run: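 Oocytes (stage V–VI, defolliculated) were co-injected with human KCNQ1 and KCNE4 cRNAs (α-subunit 10 ng total) and kept 2–5 days at 16°C. TEVC was run at room temperature in 4 mM KCl/96 mM NaCl Hepes bath, pH 7.6, after 3-min gravity perfusion of 30 μM test compound. Raw tail currents at −30 mV followed prepulses from −80 to +40 mV; n = 5.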

[3] = rats fed Mallotus philippensis extract; cited from earlier work
KCNQ2/KCNQ3-R242A = assay: Two-electrode voltage clamp of KCNQ2/KCNQ3-R242A in Xenopus oocytes; assay type: cell-based, human; conditions: compared with KCNQ2-R213A/KCNQ3 and wild type
KCNQ2/3 channels = conditions: cited from earlier work
BK = conditions: cited from earlier work
KCNQ1 = conditions: cited from earlier work

CC(=O)c1c(O)c(C)c(O)c(Cc2c(O)c3c(c(C(=O)/C=C/c4ccccc4)c2O)OC(C)(C)C=C3)c1O [MTX, mallotoxin]
toxicity [1]: toxic in large doses | effect on hERG potassium channel (hERG): activate | sensitivity of KCNQ1-R243A/KCNE1 complexes to compound (KCNQ1-R243A/KCNE1): completely insensitive | shift in KCNQ1 activation voltage dependence (human KCNQ1; 30 μM MTX): −27 mV | effect on KCNQ1 current in presence of UCL2077 (human KCNQ1; 30 μM MTX, UCL2077 10 μM, hyperpolarized voltages): still augmented | rescue of KCNQ1 from inhibition by UCL2077 (human KCNQ1; 30 μM MTX, UCL2077 10 μM, positive voltages): ineffective | negative shift in the voltage dependence of KCNQ1 activation (human KCNQ1): −27 mV | MTX effects on KCNQ1 in high extracellular K+ (human KCNQ1; 50 mM extracellular K+, 10 µM MTX): preserved | EC50 (human KCNQ1; EC50 (dose response) for the ΔV0.5 activation of KCNQ1): 9.4 ± 0.1 µM | EC50 (human KCNQ1; KCNQ1 activation EC50, at −40 mV): 9.9 µM and 10 µM | effect on KCNQ1 gating kinetics (activation and deactivation rates) (human KCNQ1): speeded KCNQ1 activation and slowed its deactivation | KCNQ1 current fold increase (human KCNQ1; at −40 mV, 30 μM): 5.4 fold | sensitivity of RA-RA KCNQ2/3 channels to MTX (KCNQ2-R213A/KCNQ3-R242A): insensitive | plasma level converted to molar concentration [2]: 4 µM | sensitivity of KCNQ1-R243A to compound (KCNQ1-R243A): completely insensitive | EC50 (KCNQ1-KCNE1): 27.9 ± 0.3 µM | shift of V0.5 of activation of KCNQ1-KCNE1 (KCNQ1-KCNE1; 30 μM MTX): −45 mV | effect on KCNQ1-KCNE1 currents (KCNQ1-KCNE1; 30 μM, across the voltage range tested): strongly augmented | MTX-induced shift in the V0.5 of activation versus wild-type KCNQ2/3 (KCNQ2-R213A/KCNQ3): slightly greater | effect on KCNQ1-KCNE3 channels (KCNQ1-KCNE3): moderately inhibited | effect on KCNQ1-KCNE4 activity (KCNQ1-KCNE4): minor augmentation | oral bioavailability [3]: > 20% | plasma concentrations [3]: > 2000 ng/mL | efficacy of MTX on KCNQ2/KCNQ3-R242A channels (KCNQ2/KCNQ3-R242A): even more efficacious | effect on KCNQ2/3 channels (KCNQ2/3 channels): activates | effect on BK potassium channel (BK): activate | effect on KCNQ1 potassium channel (KCNQ1): activate

CCC1=C(O)C(=O)CC1 [CPT1, 3-ethyl-2-hydroxy-2-cyclopenten-1-one]
sensitivity of KCNQ1-R243A/KCNE1 complexes to compound (KCNQ1-R243A/KCNE1): eliminated | EC50 (human KCNQ1): 0.1 µM | negative shift in the voltage dependence of KCNQ1 activation (human KCNQ1): −5 mV | potency on KCNQ1 relative to MTX (human KCNQ1; CPT1 versus MTX): 100 fold | effect on KCNQ1 gating kinetics (activation and deactivation rates) (human KCNQ1): statistically significant speeding of activation and slowing of deactivation | KCNQ1 current fold increase (human KCNQ1; at −60 mV, 100 μM): 2.7 fold | sensitivity of KCNQ1-R243A to compound (KCNQ1-R243A): eliminated

From paper PMC6235520 (Science Advances, 2018)
